Data as given in ChEMBL document CHEMBL1157063, “Gymnochromes E and F, cytotoxic phenanthroperylenequinones from a deep-water crinoid, Holopus rangii” (J Nat Prod, 2010).
In brackets after ≈: the same amount, converted by molar mass. Activity calls are given as the source filed them. The rule behind the calls is not given here.

Columns and labels:
Candida albicans = assay: Antifungal activity against Candida albicans after 18 hrs by microdilution broth method; format: functional, organism-based
Procedure, shortened: (§1)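 Reference strains: S. aureus ATCC 29213, methicillin-resistant S. aureus ATCC 700787, P. aeruginosa ATCC 27853 and C. albicans ATCC 44506. Method as previously described elsewhere.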

PANC-1 [1] = assay: Cytotoxicity against human PANC1 cells at 6.4 uM after 48 hrs by MTT assay; format: functional, cell-based
NCI/ADR-RES [2] = assay: Cytotoxicity against human NCI/ADR-RES cells after 48 hrs by MTT assay; format: functional, cell-based
Procedure, shortened: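 NCI/ADR-RES (formerly MCF-7/ADR) is a multidrug-resistant human ovarian carcinoma line from the NCI-Frederick tumor/cell line repository. It was scored for inhibition of proliferation using a previously described protocol. Each sample was run at least three times to derive the final IC50.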

DLD-1 [3] = assay: Cytotoxicity against human DLD1 cells at 6.4 uM after 48 hrs by MTT assay; format: functional, cell-based
NCI/ADR-RES [4] = assay: Cytotoxicity against human NCI/ADR-RES cells at 5.2 uM after 48 hrs by MTT assay; format: functional, cell-based
PANC-1 [5] = assay: Cytotoxicity against human PANC1 cells at 5.2 uM after 48 hrs by MTT assay; format: functional, cell-based
DLD-1 [6] = assay: Cytotoxicity against human DLD1 cells at 5.2 uM after 48 hrs by MTT assay; format: functional, cell-based
Histone deacetylase 1 = Histone deacetylase 1 (Homo sapiens, UniProt Q13547); assay: Inhibition of human HDAC1 assessed as [3H]acetate release after 90 mins by scintillation counting
Chain of Histone deacetylase 1 (Q13547 whole entry): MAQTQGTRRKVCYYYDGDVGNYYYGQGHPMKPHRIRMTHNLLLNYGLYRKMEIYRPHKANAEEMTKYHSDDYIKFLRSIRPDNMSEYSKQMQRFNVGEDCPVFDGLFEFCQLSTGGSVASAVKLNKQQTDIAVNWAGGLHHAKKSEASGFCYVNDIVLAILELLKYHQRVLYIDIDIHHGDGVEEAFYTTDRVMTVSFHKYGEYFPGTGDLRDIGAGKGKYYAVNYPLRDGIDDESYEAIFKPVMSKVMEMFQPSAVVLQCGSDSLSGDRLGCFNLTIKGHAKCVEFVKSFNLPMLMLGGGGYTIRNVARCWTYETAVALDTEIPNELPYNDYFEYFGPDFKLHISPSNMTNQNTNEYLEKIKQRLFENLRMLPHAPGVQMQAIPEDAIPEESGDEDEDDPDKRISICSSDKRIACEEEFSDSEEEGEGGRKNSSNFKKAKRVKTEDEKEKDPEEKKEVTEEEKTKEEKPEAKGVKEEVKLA

[7] = target: Induced myeloid leukemia cell differentiation protein Mcl-1 (Homo sapiens, UniProt Q07820); assay: Inhibition of MCL1 binding to Bak by FRET assay
Chain of Induced myeloid leukemia cell differentiation protein Mcl-1 (Q07820 whole entry): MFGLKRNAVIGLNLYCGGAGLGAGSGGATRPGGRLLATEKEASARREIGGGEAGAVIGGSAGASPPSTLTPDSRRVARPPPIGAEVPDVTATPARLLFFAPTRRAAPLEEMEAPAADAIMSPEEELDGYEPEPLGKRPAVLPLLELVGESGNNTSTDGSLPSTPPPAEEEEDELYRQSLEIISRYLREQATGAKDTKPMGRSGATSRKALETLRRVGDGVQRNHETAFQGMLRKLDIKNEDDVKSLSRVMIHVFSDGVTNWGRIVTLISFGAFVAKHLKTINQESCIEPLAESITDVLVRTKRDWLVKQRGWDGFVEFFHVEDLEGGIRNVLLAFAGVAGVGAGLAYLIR

Staphylococcus aureus [8] = assay: Antibacterial activity against Staphylococcus aureus after 18 hrs by microdilution broth method; format: functional; procedure, shortened: as §1
Staphylococcus aureus [9] = assay: Antibacterial activity against methicillin-resistant Staphylococcus aureus after 18 hrs by microdilution broth method; format: functional; procedure, shortened: as §1
Pseudomonas aeruginosa = assay: Antibacterial activity against Pseudomonas aeruginosa after 18 hrs by microdilution broth method; format: functional, organism-based; procedure, shortened: as §1

Structure (SMILES) | Activity (Candida albicans) | Activity (PANC-1 [1]) | Activity (NCI/ADR-RES [2]) | Activity (DLD-1 [3]) | Activity (NCI/ADR-RES [4]) | Activity (PANC-1 [5]) | Activity (DLD-1 [6]) | Activity (Histone deacetylase 1) | Activity [7] | Activity (Staphylococcus aureus [8]) | Activity (Staphylococcus aureus [9]) | Activity (Pseudomonas aeruginosa) | IC50 (NCI/ADR-RES [2]) [µM] | IC50 (Histone deacetylase 1) [µM] | MIC (Staphylococcus aureus [8]) [µg/mL] | MIC (Staphylococcus aureus [9]) [µg/mL] | IC50 [7] [µM]
O=C(O)c1cc(O)c2c(c1)C(=O)c1cc(O)cc(O)c1C2=O | inactive | inactive | inactive | inactive | inactive | inactive | inactive | inactive | inactive | inactive | inactive | inactive |  |  |  |  | 
CCC[C@@H](O)Cc1c(Br)c(O)c2c(=O)c3c(O)cc(O)c4c5c(O)cc(O)c6c(=O)c7c(O)c(Br)c(C[C@H](C)O)c8c1c2c(c34)c(c65)c78 [GYMNOCHROME E] | inactive | inactive |  | inactive |  |  |  |  |  |  |  | inactive | 3.5 | 10.9 | 25 (≈ 32.1 µM) | 25 (≈ 32.1 µM) | 
O=C(O)c1cc(O)c2c(c1)C(=O)c1cc(O)c(Br)c(O)c1C2=O | inactive | inactive | inactive | inactive | inactive | inactive | inactive | inactive | inactive | inactive | inactive | inactive |  |  |  |  | 
CCC[C@@H](O)Cc1c(Br)c(O)c2c(=O)c3c(O)c(Br)c(O)c4c5c(O)c(Br)c(O)c6c(=O)c7c(O)c(Br)c(C[C@H](O)CCC)c8c1c2c(c34)c(c65)c78 [GYMNOCHROME F] | inactive |  |  |  | inactive | inactive | inactive |  |  |  |  | inactive |  |  | 12.5 (≈ 13 µM) | 12.5 (≈ 13 µM) | 3.3
